One assay concerns MM96L. Description: Cytotoxicity against human MM96L cells after 6 days by SRB assay. The format is functional, cell-based. To be noted: 144 h. In short, it runs like this:
(§1)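 Seeded at 3000−5000 cells/well and exposed for 6 days to compounds diluted from 10 mg/mL DMSO stocks. The top final concentration was 50 μg/mL, carrying 0.5% DMSO final. Cells were ethanol-fixed and stained with sulforhodamine, with absorbance read at 540 nm against untreated controls. IC50 was interpolated from plots of percent control absorbance versus dose.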
A general note: Sulforhodamine B stains cellular protein and so reports cell mass.

Another assay relates to MCF7. Description: Cytotoxicity against human MCF7 cells after 6 days by SRB assay. The format is functional, cell-based. The settings on record: MCF7, 144 h. In short, it runs like this:
as §1

The next assay concerns HT-29. Description: Cytotoxicity against human HT-29 cells after 6 days by SRB assay. To be noted: HT-29, 144 h. Type of assay: functional, cell-based. In short, it runs like this:
as §1

The next assay concerns NFF. Description: Cytotoxicity against human NFF cells after 6 days by SRB assay. Type of assay: cell-based. The settings on record: 144 h. The essentials: as §1
The next assay concerns HeLa. As to the kind of experiment: Cytotoxicity against human HeLa cells after 6 days by SRB assay. The format is functional, cell-based. To be noted: 144 h. In short, it runs like this:
as §1

The next assay deals with K562. Description: Cytotoxicity against human K562 cells after 6 days by MTS assay. The settings on record: K562, 144 h. For orientation: Tetrazolium dyes change colour on reduction, which living cells bring about.

In brackets after ≈: the same amount, converted by molar mass.

As to `CC(=O)O[C@H]1CC[C@@]2(C)C(=CC[C@H]3[C@@H]4C[C@H](OC(C)=O)[C@H]([C@H](C)C(=O)CC[C@@H](C)CO)[C@@]4(C)CC[C@@H]32)C1`, the IC50 with MM96L came to 1 µg/mL (≈ 1.94 µM); in the assay with MCF7, 0.8 µg/mL (≈ 1.55 µM); with HT-29, 0.8 µg/mL (≈ 1.55 µM); in the assay on NFF it was 2 µg/mL (≈ 3.87 µM); in the assay with HeLa, 2.8 µg/mL (≈ 5.42 µM); with K562, 1.7 µg/mL (≈ 3.29 µM).

Regarding `CC(C)[C@H](O)[C@H](O)C[C@@H](C)[C@H]1[C@@H](O)C[C@H]2[C@@H]3CC(=O)[C@H]4C[C@@H](O)CC[C@]4(C)[C@H]3CC[C@]12C`, the IC50 in the assay with MM96L came out at 4.5 µg/mL (≈ 9.99 µM); with MCF7 it was 15 µg/mL (≈ 33.3 µM); in the assay on HT-29, 13 µg/mL (≈ 28.8 µM); in the assay with NFF, 17 µg/mL (≈ 37.7 µM); in the assay on HeLa it was 15 µg/mL (≈ 33.3 µM); in the assay on K562, 5 µg/mL (≈ 11.1 µM).

For `CC(C)[C@H](O)[C@H](O)C[C@@H](C)[C@H]1[C@@H](O)C[C@H]2[C@@H]3C[C@@H](O)[C@H]4C[C@@H](O)CC[C@]4(C)[C@H]3CC[C@]12C`, the IC50 worked out at 8.5 µg/mL (≈ 18.8 µM) with MM96L; 13 µg/mL (≈ 28.7 µM) in the assay on MCF7; 11 µg/mL (≈ 24.3 µM) in the assay with HT-29; 22 µg/mL (≈ 48.6 µM) in the assay with NFF; 12 µg/mL (≈ 26.5 µM) in the assay on HeLa; 7 µg/mL (≈ 15.5 µM) in the assay on K562.

Regarding `CC(C)[C@@H]1OC(C)(C)O[C@@H]1C[C@@H](C)[C@H]1[C@@H](O)C[C@H]2[C@@H]3C[C@@H](O)[C@H]4C[C@@H](O)CC[C@]4(C)[C@H]3CC[C@]12C`, the IC50 in the assay with MM96L is 5 µg/mL (≈ 10.1 µM); in the assay with MCF7, 5 µg/mL (≈ 10.1 µM); with HT-29, 3.5 µg/mL (≈ 7.1 µM); in the assay on NFF, 10 µg/mL (≈ 20.3 µM); in the assay with HeLa, 4.3 µg/mL (≈ 8.73 µM); in the assay on K562, 8.5 µg/mL (≈ 17.3 µM).

`CC(=O)OC[C@H](C)CC[C@H](OC(C)=O)[C@@H](C)[C@H]1[C@@H](OC(C)=O)C[C@H]2[C@@H]3CC=C4C[C@@H](OC(C)=O)CC[C@]4(C)[C@H]3CC[C@]12C`: the IC50 in the assay with MM96L came out at 3.5 µg/mL (≈ 5.81 µM); in the assay with MCF7 it was 11 µg/mL (≈ 18.2 µM); with HT-29, 4.5 µg/mL (≈ 7.47 µM); in the assay on NFF, 12 µg/mL (≈ 19.9 µM); in the assay on HeLa, 16 µg/mL (≈ 26.5 µM); with K562 it was 4.5 µg/mL (≈ 7.47 µM).

For `CC(=O)OC[C@H](C)CC[C@@H](OC(C)=O)[C@@H](C)[C@H]1[C@@H](OC(C)=O)C[C@H]2[C@@H]3CC=C4C[C@@H](OC(C)=O)CC[C@]4(C)[C@H]3CC[C@]12C`, the IC50 with MM96L stood at 4.5 µg/mL (≈ 7.47 µM); in the assay with MCF7, 7.5 µg/mL (≈ 12.4 µM); in the assay with HT-29, 6.5 µg/mL (≈ 10.8 µM); in the assay with NFF, 13 µg/mL (≈ 21.6 µM); in the assay on HeLa it was 13 µg/mL (≈ 21.6 µM); with K562, 8.5 µg/mL (≈ 14.1 µM).

As to `C[C@@H](CO)CC[C@@H](O)[C@@H](C)[C@H]1[C@@H](O)C[C@H]2[C@@H]3CC=C4C[C@@H](O)CC[C@]4(C)[C@H]3CC[C@]12C`, the IC50 in the assay with MM96L, in the assay with MCF7, with HT-29, in the assay with NFF, with HeLa and with K562 was > 50 µg/mL in each case.

For `CC(C)[C@H](O)[C@H](O)C[C@@H](C)[C@H]1[C@@H](O)C[C@H]2[C@@H]3CC(=O)[C@H]4C[C@@H](O[C@@H]5O[C@H](CO[C@@H]6O[C@H](CO)[C@@H](O)[C@H](O)[C@H]6O)[C@@H](O)[C@H](O)[C@H]5O)CC[C@]4(C)[C@H]3CC[C@]12C`, the IC50 in the assay on MM96L, in the assay with MCF7, in the assay on HT-29, in the assay on NFF, with HeLa and with K562 was > 50 µg/mL each time.

For the compound `CC(C)[C@H](O[C@@H]1O[C@H](C)[C@H](O)[C@H](O)[C@H]1O)[C@H](O)C[C@@H](C)[C@H]1[C@@H](O)C[C@H]2[C@@H]3CC(=O)[C@H]4C[C@@H](O[C@@H]5O[C@H](CO[C@@H]6O[C@H](CO)[C@@H](O)[C@H](O)[C@H]6O)[C@@H](O)[C@H](O)[C@H]5O)CC[C@]4(C)[C@H]3CC[C@]12C`, the IC50 with MM96L, in the assay with MCF7, in the assay with HT-29, with NFF, in the assay on HeLa and in the assay on K562 was > 50 µg/mL each time.

Turning to `CC(C)[C@H](O)[C@H](O)C[C@@H](C)[C@H]1[C@@H](O[C@@H]2O[C@H](CO)[C@@H](O)[C@H](O)[C@H]2O)C[C@H]2[C@@H]3CC(=O)[C@H]4C[C@@H](O[C@@H]5O[C@H](CO[C@@H]6O[C@H](CO)[C@@H](O)[C@H](O)[C@H]6O)[C@@H](O)[C@H](O)[C@H]5O)CC[C@]4(C)[C@H]3CC[C@]12C`, the IC50 in the assay on MM96L, in the assay with MCF7, with HT-29, in the assay on NFF, in the assay on HeLa and with K562 was > 50 µg/mL throughout.

On to `C[C@@H](CO)CC[C@H](O)[C@@H](C)[C@H]1[C@@H](O)C[C@H]2[C@@H]3CC=C4C[C@@H](O)CC[C@]4(C)[C@H]3CC[C@]12C`, for which the IC50 in the assay with MM96L, with MCF7, with HT-29, in the assay on NFF, in the assay on HeLa and in the assay on K562 was > 50 µg/mL throughout.

With `CC(C)[C@H](O)[C@H](O)C[C@@H](C)[C@H]1[C@@H](O)C[C@H]2[C@@H]3C[C@@H](O)[C@H]4C[C@@H](O[C@@H]5O[C@H](CO[C@@H]6O[C@H](CO)[C@@H](O)[C@H](O)[C@H]6O)[C@@H](O)[C@H](O)[C@H]5O)CC[C@]4(C)[C@H]3CC[C@]12C` [CHAMAELIROSIDE A], the half-inhibitory concentration (IC50) with MM96L, in the assay with MCF7, with HT-29, with NFF, in the assay with HeLa and in the assay with K562 was > 50 µg/mL in each case.

On to `CC(C)[C@H](O[C@@H]1O[C@H](C)[C@H](O)[C@H](O)[C@H]1O)[C@H](O)C[C@@H](C)[C@H]1[C@@H](O)C[C@H]2[C@@H]3C[C@@H](O)[C@H]4C[C@@H](O[C@@H]5O[C@H](CO[C@@H]6O[C@H](CO)[C@@H](O)[C@H](O)[C@H]6O)[C@@H](O)[C@H](O)[C@H]5O)CC[C@]4(C)[C@H]3CC[C@]12C` [CHAMAELIROSIDE B], for which the IC50 in the assay on MM96L, in the assay with MCF7, in the assay on HT-29, with NFF, in the assay with HeLa and with K562 was > 50 µg/mL each time.

As to `CC(=O)O[C@@H]1[C@H](O)[C@@H](O)[C@H](O[C@@H](C(C)C)[C@H](O)C[C@@H](C)[C@H]2[C@@H](O)C[C@H]3[C@@H]4C[C@@H](O)[C@H]5C[C@@H](O[C@@H]6O[C@H](CO[C@@H]7O[C@H](CO)[C@@H](O)[C@H](O)[C@H]7O)[C@@H](O)[C@H](O)[C@H]6O)CC[C@]5(C)[C@H]4CC[C@]23C)O[C@@H]1C` [CHAMAELIROSIDE C], the IC50 in the assay on MM96L, in the assay on MCF7, in the assay with HT-29, in the assay on NFF, in the assay with HeLa and in the assay with K562 was > 50 µg/mL in each case.

In the case of `CC(C)[C@H](O)[C@H](O)C[C@@H](C)[C@H]1[C@@H](O[C@@H]2O[C@H](CO)[C@@H](O)[C@H](O)[C@H]2O)C[C@H]2[C@@H]3C[C@@H](O)[C@H]4C[C@@H](O[C@@H]5O[C@H](CO[C@@H]6O[C@H](CO)[C@@H](O)[C@H](O)[C@H]6O)[C@@H](O)[C@H](O)[C@H]5O)CC[C@]4(C)[C@H]3CC[C@]12C` [CHAMAELIROSIDE E], the IC50 in the assay on MM96L, in the assay with MCF7, in the assay on HT-29, with NFF, in the assay with HeLa and with K562 was > 50 µg/mL in each case.

In the case of `C[C@@H]1CC[C@@]2(OC1)O[C@H]1C[C@H]3[C@@H]4CC=C5C[C@@H](O)CC[C@]5(C)[C@H]4CC[C@]3(C)[C@H]1[C@@H]2C` [DISOGENIN], the IC50 in the assay on MM96L, in the assay on MCF7, in the assay with HT-29, in the assay on NFF, in the assay with HeLa and in the assay with K562 was > 50 µg/mL throughout.

For the compound `C[C@@H](CO)CC[C@H](O)[C@@H](C)[C@H]1[C@@H](O)C[C@H]2[C@@H]3CC=C4C[C@@H](O)CC[C@]4(C)[C@H]3[C@H](O)C[C@]12C` [HELOGENIN], the IC50 in the assay on MM96L, with MCF7, in the assay with HT-29, in the assay on NFF, in the assay on HeLa and in the assay with K562 was > 50 µg/mL each time.

As to `C[C@H](CC[C@H](O)[C@@H](C)[C@H]1[C@@H](O)C[C@H]2[C@@H]3CC=C4C[C@@H](O[C@@H]5O[C@H](CO)[C@@H](O)[C@H](O)[C@H]5O)CC[C@]4(C)[C@H]3[C@H](O)C[C@]12C)CO[C@@H]1O[C@H](CO)[C@@H](O)[C@H](O)[C@H]1O` [HELOSIDE A], the IC50 with MM96L, in the assay on MCF7, in the assay on HT-29, in the assay on NFF, with HeLa and in the assay with K562 was > 50 µg/mL each time.

By IC50 is commonly meant the concentration that inhibits the measured activity by half.

For the origin of these results see ChEMBL document CHEMBL2086280, “Structure and bioactivity of steroidal saponins isolated from the roots of Chamaelirium luteum (false unicorn)” (J Nat Prod, 2012).
